Measurements of several laboratories.
Compare with care: the assays were run in different laboratories.
CDK6 with cyclin D3: Cyclin-dependent kinase 6, with cyclin D3 (CDK6, Homo sapiens, UniProt Q00534)
CDK6 with cyclin D1: Cyclin-dependent kinase 6, with cyclin D1 (CDK6, Homo sapiens, UniProt Q00534)

With CCN(CC)CCNC(=O)c1c(C)[nH]c(/C=C2\C(=O)Nc3ccc(F)cc32)c1C the inhibition was 13% (CDK6 with cyclin D3; enzyme activity, inhibitor; 0.3 µM).
The remaining signal of N#CCCc1ccc2c(c1)-c1[nH]c3ccc([N+](=O)[O-])cc3c1CC(=O)N2 is reported as 6.79% (CDK6 with cyclin D1; cell-free assay; 0.5 µM).
With Cn1cnc(Br)c1C1=CN(c2ncnc3[nH]cnc23)CCS1 the inhibition was 22% (Cyclin-dependent kinase 6 (CDK6, Homo sapiens, UniProt Q00534); enzyme activity, inhibitor, radiometric; 50 nM).
O=C1NC(=O)c2cc(Nc3ccc(F)cc3)c(Nc3ccc(F)cc3)cc21 has a remaining signal of 89.9% (CDK6 with cyclin D3; cell-free assay; 0.5 µM).
With CC(C)(O)[C@H]1CC[C@H](Nc2ccc3ncc(-c4cccc(C(F)(F)F)c4)n3n2)CC1 the remaining activity was 101% (CDK6 with cyclin D1; enzyme activity, inhibitor; 1 µM).
The remaining activity of CC(C)(C)c1nc2c(s1)c1nc(N)ncc1c1ccc(NS(=O)(=O)c3c(F)cccc3F)c(F)c12 is reported as 97% (CDK6 with cyclin D3; enzyme activity, inhibitor, radiometric; 1 µM).
With O=C1Nc2ccc(Cl)cc2C1=Cc1cc(Cl)c(O)c(Cl)c1 the remaining signal was 94.1% (CDK6 with cyclin D3; cell-free assay; 0.5 µM).
With Cc1ccc(Nc2nccc(N(C)c3ccc4c(C)n(C)nc4c3)n2)cc1S(N)(=O)=O the inhibition was 38% (CDK6 with cyclin D3; enzyme activity, inhibitor; 10 µM).
Cc1cnc(NC2CCOCC2)nc1-n1cnc(C(=O)NC(CN)c2cc(F)cc(Cl)c2)c1 (centres unmarked) gave a remaining activity of 31% (CDK6 with cyclin D3; enzyme activity, inhibitor, radiometric; 1 µM).
With CCCS(=O)(=O)Nc1ccc(F)c(C(=O)c2c[nH]c3ncc(-c4ccc(Cl)cc4)cc23)c1F the inhibition was less than 10% (CDK6 with cyclin D3; enzyme activity, inhibitor; 1 µM).
Cc1ccc(NC(=O)c2ccc(C)c(C(F)(F)F)c2)cc1C#Cc1nn(C2CCC(O)CC2)c2ncnc(N)c12 (centres unmarked) has a remaining signal of 120% (CDK6 with cyclin D3; cell-free assay; 10 µM).
CNC(=O)c1cc(Oc2ccc(NC(=O)Nc3ccc(Cl)c(C(F)(F)F)c3)cc2)ccn1 has an inhibition of -11% (CDK6 with cyclin D3; enzyme activity, inhibitor; 0.3 µM).
With O=C(Nc1cnn(-c2csc(C(=O)NC3COC3)c2)c1)Nc1c(F)cccc1Cl the remaining activity was 105% (CDK6 with cyclin D1; enzyme activity, inhibitor; 5 µM).
CC(C)(C)c1nc(-c2cccc(NS(=O)(=O)c3c(F)cccc3F)c2F)c(-c2ccnc(N)n2)s1 gave a remaining activity of 104% (CDK6 with cyclin D1; enzyme activity, inhibitor, radiometric; 1 µM).
With O=C(Nc1cnn(-c2csc(C(=O)NC3COC3)c2)c1)Nc1ccccc1Cl the remaining activity was 95.4% (CDK6 with cyclin D1; enzyme activity, inhibitor; 5 µM).
CCCOc1ccc(OC)c(F)c1C(=O)c1ccc(C(=O)N[C@@H]2CNC[C@H]2NC(=O)c2ccc3[nH]ncc3c2)cc1 has a remaining activity of 83% (CDK6 with cyclin D3; enzyme activity, inhibitor; 10 µM).
CCN(CC)c1ccc(C2=NNC(=O)CC2C)cc1[N+](=O)[O-] (centres unmarked) has a remaining activity of 90% (CDK6 with cyclin D3; enzyme activity, inhibitor; 10 µM).
